From ChEMBL document CHEMBL3112482, “Nonclassical antifolates, part 5. Benzodiazepine analogs as a new class of DHFR inhibitors: synthesis, antitumor testing and molecular modeling study” (Eur J Med Chem, 2014)
pIC50: −log10 of the molar value.

How the values were obtained:
[1] = system: MDA-MB-435; test: Growth inhibition of human MDA-MB-435 cells at 10 uM after 48 hrs; assay type: functional; details: MDA-MB-435, 48 h, read-out: GI
How it was run: (§1)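 Single-dose primary screen in the NCI 60 human tumour cell line panel, run at the NCI facility. The panel covers nine subpanels: leukaemia, non-small cell lung, colon, CNS, melanoma, ovarian, renal, prostate and breast. Read-out was percent growth of treated cells, shown as a mean graph and reported as percent growth inhibition.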

[2] = system: SNB-75; test: Growth inhibition of human SNB75 cells at 10 uM after 48 hrs; assay type: functional; details: SNB-75, 48 h, read-out: GI
How it was run: (§2)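 NCI 60-cell-line disease-oriented human tumor panel, single-dose primary screen at 10 µM. Data given as mean-graph percent growth of treated cells, reported as percent growth inhibition (GI %).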

[3] = system: SNB-19; test: Growth inhibition of human SNB19 cells at 10 uM after 48 hrs; assay type: functional; details: SNB-19, 48 h, read-out: GI; how it was run: as §2
[4] = Growth inhibition of human SF539 cells at 10 uM after 48 hrs; assay type: functional; details: SF-539, 48 h, read-out: GI; how it was run: as §2
[5] = system: SF-268; test: Growth inhibition of human SF268 cells at 10 uM after 48 hrs; assay type: functional; details: SF-268, 48 h, read-out: GI; how it was run: as §2
[6] = system: SW-620; test: Growth inhibition of human SW620 cells at 10 uM after 48 hrs; assay type: functional; details: SW-620, 48 h, read-out: GI; how it was run: as §2
[7] = system: HT-29; test: Growth inhibition of human HT-29 cells at 10 uM after 48 hrs; assay type: functional; details: HT-29, 48 h, read-out: GI; how it was run: as §1
[8] = Growth inhibition of human HCC2998 cells at 10 uM after 48 hrs; assay type: functional; details: HCC 2998, 48 h, read-out: GI; how it was run: as §1
[9] = system: NCI-H460; test: Growth inhibition of human NCI-H460 cells at 10 uM after 48 hrs; assay type: functional; details: NCI-H460, 48 h, read-out: GI; how it was run: as §1
[10] = system: NCI-H322M; test: Growth inhibition of human NCI-H322M cells at 10 uM after 48 hrs; assay type: functional; details: read-out: GI; how it was run: as §1
[11] = system: NCI-H23; test: Growth inhibition of human NCI-H23 cells at 10 uM after 48 hrs; assay type: functional; details: NCI-H23, 48 h, read-out: GI; how it was run: as §1
[12] = system: NCI-H226; test: Growth inhibition of human NCI-H226 cells at 10 uM after 48 hrs; assay type: functional; details: NCI-H226, 48 h, read-out: GI; how it was run: as §1
[13] = Growth inhibition of human EKVX cells at 10 uM after 48 hrs; assay type: functional; details: read-out: GI; how it was run: as §1
[14] = system: A549; test: Growth inhibition of human A549 cells at 10 uM after 48 hrs; assay type: functional; details: A549, 48 h, read-out: GI; how it was run: as §1
[15] = system: SR; test: Growth inhibition of human SR cells at 10 uM after 48 hrs; assay type: functional; details: read-out: GI; how it was run: as §2
[16] = system: K562; test: Growth inhibition of human K562 cells at 10 uM after 48 hrs; assay type: functional; details: K562, 48 h, read-out: GI; how it was run: as §1
[17] = system: MOLT-4; test: Growth inhibition of human MOLT4 cells at 10 uM after 48 hrs; assay type: functional; details: MOLT-4, 48 h, read-out: GI; how it was run: as §1
[18] = system: CCRF-CEM; test: Growth inhibition of human CCRF-CEM cells at 10 uM after 48 hrs; assay type: functional; details: read-out: GI; how it was run: as §1
[19] = target: T1, Dihydrofolate reductase (Bos taurus, UniProt P00376); test: Inhibition of bovine liver DHFR measured for every 1 min of 10 mins
T1 sequence (P00376 whole entry): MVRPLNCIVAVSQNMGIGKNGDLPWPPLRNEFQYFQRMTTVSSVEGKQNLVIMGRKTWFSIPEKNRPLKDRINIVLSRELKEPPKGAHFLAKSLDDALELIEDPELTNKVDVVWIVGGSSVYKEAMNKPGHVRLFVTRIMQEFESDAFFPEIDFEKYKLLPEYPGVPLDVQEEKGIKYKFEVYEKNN

[20] = Cytotoxicity against human prostate cancer cells at 10 uM after 48 hrs; assay type: functional; details: Cancer cell lines
[21] = Cytotoxicity against human renal cancer cells at 10 uM after 48 hrs; assay type: functional; details: Cancer cell lines
[22] = Cytotoxicity against human CNS cancer cells at 10 uM after 48 hrs; assay type: functional; details: Cancer cell lines
[23] = system: T47D; test: Growth inhibition of human T47D cells at 10 uM after 48 hrs; assay type: functional; details: read-out: GI; how it was run: as §2
[24] = system: BT-549; test: Growth inhibition of human BT549 cells at 10 uM after 48 hrs; assay type: functional; details: BT-549, 48 h, read-out: GI; how it was run: as §1
[25] = Growth inhibition of human Hs 578T cells at 10 uM after 48 hrs; assay type: functional; details: read-out: GI; how it was run: as §1
[26] = system: MCF7; test: Growth inhibition of human MCF7 cells at 10 uM after 48 hrs; assay type: functional; details: MCF7, 48 h, read-out: GI; how it was run: as §1
[27] = system: MDA-MB-231; test: Growth inhibition of human MDA-MB-231 cells at 10 uM after 48 hrs; assay type: functional; details: MDA-MB-231, 48 h, read-out: GI; how it was run: as §1
[28] = system: PC-3; test: Growth inhibition of human PC3 cells at 10 uM after 48 hrs; assay type: functional; details: PC-3, 48 h, read-out: GI; how it was run: as §1
[29] = system: TK-10; test: Growth inhibition of human TK10 cells at 10 uM after 48 hrs; assay type: functional; details: TK-10, 48 h, read-out: GI; how it was run: as §2
[30] = Growth inhibition of human UO31 cells at 10 uM after 48 hrs; assay type: functional; details: UO-31, 48 h, read-out: GI; how it was run: as §2
[31] = system: CAKI-1; test: Growth inhibition of human CAKI-1 cells at 10 uM after 48 hrs; assay type: functional; details: CAKI-1, 48 h, read-out: GI; how it was run: as §1
[32] = system: 786-0; test: Growth inhibition of human 786-0 cells at 10 uM after 48 hrs; assay type: functional; details: 786-0, 48 h, read-out: GI; how it was run: as §1
[33] = system: SK-OV-3; test: Growth inhibition of human SKOV3 cells at 10 uM after 48 hrs; assay type: functional; details: SK-OV-3, 48 h, read-out: GI; how it was run: as §2
[34] = Growth inhibition of human NCI-ADR-RES cells at 10 uM after 48 hrs; assay type: functional; details: read-out: GI; how it was run: as §1
[35] = system: OVCAR-8; test: Growth inhibition of human OVCAR8 cells at 10 uM after 48 hrs; assay type: functional; details: OVCAR-8, 48 h, read-out: GI; how it was run: as §1
[36] = Growth inhibition of human OVCAR5 cells at 10 uM after 48 hrs; assay type: functional; details: OVCAR-5, 48 h, read-out: GI; how it was run: as §1
[37] = system: OVCAR-3; test: Growth inhibition of human OVCAR3 cells at 10 uM after 48 hrs; assay type: functional; details: OVCAR-3, 48 h, read-out: GI; how it was run: as §1
[38] = Growth inhibition of human OVCAR4 cells at 10 uM after 48 hrs; assay type: functional; details: OVCAR-4, 48 h, read-out: GI; how it was run: as §1
[39] = Growth inhibition of human UACC257 cells at 10 uM after 48 hrs; assay type: functional; details: UACC-257, 48 h, read-out: GI; how it was run: as §2
[40] = system: SK-MEL-28; test: Growth inhibition of human SK-MEL-28 cells at 10 uM after 48 hrs; assay type: functional; details: SK-MEL-28, 48 h, read-out: GI; how it was run: as §2
[41] = system: SK-MEL-2; test: Growth inhibition of human SK-MEL-2 cells at 10 uM after 48 hrs; assay type: functional; details: SK-MEL-2, 48 h, read-out: GI; how it was run: as §2

Q: With `Clc1ccc(/C=C2\CCCC3=C(c4ccc(Cl)cc4)Nc4ccccc4N=C32)cc1` as the compound, how does the inhibition of growth at 10 µM [1] read?
A: 88.2%

Q: And the inhibition of growth at 10 µM [2]?
A: < 30%

Q: And the inhibition of growth at 10 µM [3]?
A: < 30%

Q: What about the inhibition of growth at 10 µM [4] of the same compound?
A: < 30%

Q: What about the inhibition of growth at 10 µM [5] of the same compound?
A: < 30%

Q: What about the inhibition of growth at 10 µM [6] of the same compound?
A: 58.6%

Q: What about the inhibition of growth at 10 µM [7] of the same compound?
A: 84.1%

Q: What about the inhibition of growth at 10 µM [8] of the same compound?
A: < 30%

Q: What about the inhibition of growth at 10 µM [9] of the same compound?
A: < 30%

Q: And the inhibition of growth at 10 µM [10]?
A: < 30%

Q: What about the inhibition of growth at 10 µM [11] of the same compound?
A: < 30%

Q: And the inhibition of growth at 10 µM [12]?
A: < 30%

Q: What about the inhibition of growth at 10 µM [13] of the same compound?
A: < 30%

Q: What about the inhibition of growth at 10 µM [14] of the same compound?
A: < 30%

Q: What about the inhibition of growth at 10 µM [15] of the same compound?
A: 78.5%

Q: What about the inhibition of growth at 10 µM [16] of the same compound?
A: 52.8%

Q: What about the inhibition of growth at 10 µM [17] of the same compound?
A: 34.2%

Q: What about the inhibition of growth at 10 µM [18] of the same compound?
A: < 30%

Q: And the pIC50 [19]?
A: 6.52

Q: And the GI50 [20]?
A: 5.1 µM

Q: And the LC50 [20]?
A: > 100 µM

Q: What about the TGI [20] of the same compound?
A: 61.9 µM

Q: What about the CC50 [21] of the same compound?
A: 64 µM

Q: And the GI50 [21]?
A: 3.3 µM

Q: What about the TGI [21] of the same compound?
A: 29.1 µM

Q: What about the GI50 [22] of the same compound?
A: 4.9 µM

Q: What about the TGI [22] of the same compound?
A: 52.4 µM

Q: And the CC50 ([22]; read-out: LC50 (the source's name))?
A: 84.3 µM

Q: What about the inhibition of growth at 10 µM [23] of the same compound?
A: < 30%

Q: What about the inhibition of growth at 10 µM [24] of the same compound?
A: < 30%

Q: What about the inhibition of growth at 10 µM [25] of the same compound?
A: < 30%

Q: And the inhibition of growth at 10 µM [26]?
A: 64.2%

Q: And the inhibition of growth at 10 µM [27]?
A: < 30%

Q: What about the inhibition of growth at 10 µM [28] of the same compound?
A: < 30%

Q: What about the inhibition of growth at 10 µM [29] of the same compound?
A: < 30%

Q: What about the inhibition of growth at 10 µM [30] of the same compound?
A: < 30%

Q: And the inhibition of growth at 10 µM [31]?
A: < 30%

Q: And the inhibition of growth at 10 µM [32]?
A: < 30%

Q: And the inhibition of growth at 10 µM [33]?
A: < 30%

Q: What about the inhibition of growth at 10 µM [34] of the same compound?
A: < 30%

Q: What about the inhibition of growth at 10 µM [35] of the same compound?
A: 34.3%

Q: What about the inhibition of growth at 10 µM [36] of the same compound?
A: < 30%

Q: What about the inhibition of growth at 10 µM [37] of the same compound?
A: 33%

Q: And the inhibition of growth at 10 µM [38]?
A: < 30%

Q: And the inhibition of growth at 10 µM [39]?
A: < 30%

Q: And the inhibition of growth at 10 µM [40]?
A: < 30%

Q: What about the inhibition of growth at 10 µM [41] of the same compound?
A: < 30%
